According to ChEMBL document CHEMBL1909507, “Substituted phenyl 4-(2-oxoimidazolidin-1-yl)benzenesulfonamides as antimitotics. Antiproliferative, antiangiogenic and antitumoral activity, and quantitative structure-activity relationships” (Eur J Med Chem, 2011):
Activity calls are given as the source filed them. No cut-off for these calls is given here.

Experiments:
CHO-TAX 5-6 [1] = test: Ratio of IC50 for paclitaxel-resistant CHO-TAX 5-6 cells to IC50 for CHO cells; format: functional, Cricetulus griseus
Outline: (§1)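 Each ratio is the IC50 in the resistant line divided by the IC50 in its parental line (CHO for CHO-TAX 5-6 and CHO-VV 3-2; CEM for CEM-VLB).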

CHO-VV 3-2 [2] = test: Antiproliferative activity against colchicine and vinblastine-resistant CHO-VV 3-2 cells after 48 hrs by SRB assay; format: functional, cell-based; conditions: Cricetulus griseus, CHO-VV 3-2, 48 h
Outline: (§2)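 Adherent cells were seeded per line (e.g. HT-29 5000, M21 3500, MCF7 7500, CHO and CHO-VV 3-2 and CHO-TAX 5-6 1000 cells/well) and grown 24 h at 37 °C, 5% CO₂. DMSO-solubilized drug was diluted in medium and added at 1000–0.98 nM for 48 h. Cells were fixed with cold 10% TCA and stained with 0.1% sulforhodamine B, with absorbance read at 530–565 nm.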

CHO-VV 3-2 [3] = test: Ratio of IC50 for colchicine and vinblastine-resistant CHO-VV 3-2 cells to IC50 for CHO cells; format: functional, Cricetulus griseus; outline: as §1
[4] = Antiproliferative activity against human multidrug-resistant CEM/VLB cells after 48 hrs by SRB assay; format: functional
CCRF-CEM [5] = test: Ratio of IC50 for human multidrug-resistant CEM/VLB cells to IC50 for human CEM cells; format: functional; outline: as §1
M21 [6] = test: Cell cycle arrest in human M21 cells assessed as accumulation at G0/G1 phase at 5 times IC50 after 24 hrs using propidium iodide staining by flow cytometric analysis (reference value: 61%); format: functional
Outline: (§3)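 Cells were trypsinized, fixed in ice-cold ethanol, treated with RNase, and stained with propidium iodide (1 mg/mL stock) for 1 h on ice. Cell-cycle distribution was measured by flow cytometry.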

M21 [7] = test: Cell cycle arrest in human M21 cells assessed as accumulation at S phase at 5 times IC50 after 24 hrs using propidium iodide staining by flow cytometric analysis (reference value: 30%); format: functional; outline: as §3
M21 [8] = test: Cell cycle arrest in human M21 cells assessed as accumulation at G2/M phase at 5 times IC50 after 24 hrs using propidium iodide staining by flow cytometric analysis (reference value: 9%); format: functional; outline: as §3
MDA-MB-231 [9] = test: Displacement of N,N'-ethylenebis(iodoacetamide) from beta-tubulin colchicine-binding site in human MDA-MB-231 cells at 1000 times IC50 preincubated for 2 hrs before N,N'-ethylenebis(iodoacetamide) addition measured after 1.5 hrs by chemiluminescence assay; format: cell-based
Outline: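 EBI (100, final) was added for 1.5 h at 37 °C with drug present; control was 0.5% DMSO. Sonicated lysates (20 µg protein) were run on 10% SDS-PAGE and blotted with anti-β-tubulin TUB 2.1. The β-tubulin–EBI adduct was scored by ECL.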

M21 [10] = test: Disruption of cytoskeleton microtubule structure of human M21 cells at 5 times IC50 after 16 hrs by indirect immunofluorescence assay; format: functional, cell-based
Outline: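 Cells were fixed in 3.7% formaldehyde, permeabilized with saponin, and stained with anti-β-tubulin TUB 2.1, Alexa-488 anti-mouse secondary and DAPI. Fluorescence microscopy was used for imaging.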

[11] = Toxicity against fertilized chicken embryo assessed as mortality at 3 ug, iv by CAM assay; format: organism-based, Gallus gallus; conditions: in vivo, read-out: Activity
Outline: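 HT-1080 fibrosarcoma cells (3.5 × 10⁵ cells/egg) grafted onto the chorioallantoic membrane of fertilized chicken eggs (10 days preincubation). On day 11, drug in DMSO diluted into excipient (ethanol:cremophor:PBS 6.25:6.25:87.5) given iv at 3 µg per egg. Chick mortality recorded over 7-day tumor growth period. Untreated eggs as negative controls and for normalization. Cumulative results from two independent experiments, 10–12 eggs each.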

HT-1080 [12] = test: Antitumor activity against human HT1080 cells xenografted in chicken chorioallantoic membrane assessed as inhibition of tumor growth at 3 ug, iv measured on day 17 by CAM assay; format: functional
Outline: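 Fertilized chicken eggs were incubated 10 days, then 3.5 × 10⁵ HT-1080 cells/egg were applied to the exposed chorioallantoic membrane. On day 11, drug was given iv in DMSO diluted in excipient (ethanol:cremophor:PBS 6.25:6.25:87.5). Read-out was tumor wet weight as % of untreated eggs, plus chick mortality. Data were pooled from two independent experiments of 10–12 eggs each.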

HT-29 = test: Antiproliferative activity against human HT-29 cells after 48 hrs by SRB assay; format: functional, cell-based; conditions: HT-29, 48 h; outline: as §2
M21 [13] = test: Antiproliferative activity against human M21 cells after 48 hrs by SRB assay; format: functional, cell-based; conditions: M21, 48 h; outline: as §2
MCF7 = test: Antiproliferative activity against human MCF7 cells after 48 hrs by SRB assay; format: functional, cell-based; conditions: MCF7, 48 h; outline: as §2
K562 = test: Antiproliferative activity against human K562 after 48 hrs by SRB assay; format: functional, cell-based; conditions: K562, 48 h
L1210 = test: Antiproliferative activity against mouse L1210 after 48 hrs by SRB assay; format: functional, cell-based; conditions: L1210, 48 h
DU-145 = test: Antiproliferative activity against human DU145 after 48 hrs by SRB assay; format: functional, cell-based; conditions: DU-145, 48 h
HT-1080 [14] = test: Antiproliferative activity against human HT1080 after 48 hrs by SRB assay; format: functional, cell-based; conditions: HT-1080, 48 h; outline: as §2
MDA-MB-231 [15] = test: Antiproliferative activity against human MDA-MB-231 after 48 hrs by SRB assay; format: functional, cell-based; conditions: MDA-MB-231, 48 h
SK-OV-3 = test: Antiproliferative activity against human SKOV3 after 48 hrs by SRB assay; format: functional, cell-based; conditions: SK-OV-3, 48 h; outline: as §2
CCRF-CEM [16] = test: Antiproliferative activity against human CEM after 48 hrs by SRB assay; format: functional, cell-based
CHO-TAX 5-6 [17] = test: Antiproliferative activity against paclitaxel-resistant CHO-TAX 5-6 cells after 48 hrs by SRB assay; format: functional, cell-based; conditions: Cricetulus griseus, CHO-TAX 5-6, 48 h; outline: as §2
[18] = Antiproliferative activity against mouse B16F0 after 48 hrs by SRB assay
[19] = Antiproliferative activity against mouse P388D1 after 48 hrs by SRB assay; conditions: P388D1, 48 h
CHO = test: Antiproliferative activity against Chinese hamster CHO after 48 hrs by SRB assay; conditions: Cricetulus griseus

| SMILES | Ratio IC50 (CHO-TAX 5-6 [1]) | IC50 (CHO-VV 3-2 [2]) [nM] | Ratio IC50 (CHO-VV 3-2 [3]) | IC50 [4] [nM] | Ratio IC50 (CCRF-CEM [5]) | Activity (M21 [6]) [%] | Activity (M21 [7]) [%] | Activity (M21 [8]) [%] | Activity (MDA-MB-231 [9]) | Activity (M21 [10]) | mortality [11] [%] | IC50 (HT-29) [nM] | IC50 (M21 [13]) [nM] | IC50 (MCF7) [nM] | IC50 (K562) [nM] | IC50 (L1210) [nM] | IC50 (DU-145) [nM] | IC50 (HT-1080 [14]) [nM] | IC50 (MDA-MB-231 [15]) [nM] | IC50 (SK-OV-3) [nM] | further results |
| --- | --- | --- | --- | --- | --- | --- | --- | --- | --- | --- | --- | --- | --- | --- | --- | --- | --- | --- | --- | --- | --- |
| O=C1NCCN1c1ccc(S(=O)(=O)Nc2cccc(Br)c2)cc1 | 0.3 | 270 | 1.1 | 250 | 2.3 | 2 | 20 | 78 | Active | Active | 24 | 77 | 59 | 100 | 87 | 99 | 340 | 170 | 290 | 170 | growth inhibition (GI) (HT-1080 [12]): 19%; IC50 (CCRF-CEM [16]): 110 nM; IC50 (CHO-TAX 5-6 [17]): 76 nM; IC50 [18]: 270 nM; IC50 [19]: 90 nM; IC50 (CHO): 250 nM |
| O=C1NCCN1c1ccc(S(=O)(=O)Nc2cccc(Cl)c2)cc1 | 0.6 | 150 | 1.6 | 170 | 2.2 | 5 | 33 | 62 | Active | Active | 8 | 55 | 25 | 79 | 69 | 77 | 230 | 68 | 200 | 70 | inhibition (HT-1080 [12]): inactive; IC50 (CCRF-CEM [16]): 77 nM; IC50 (CHO-TAX 5-6 [17]): 58 nM; IC50 [18]: 190 nM; IC50 [19]: 78 nM; IC50 (CHO): 96 nM |
| CCc1cccc(NS(=O)(=O)c2ccc(N3CCNC3=O)cc2)c1 | 0.61 | 250 | 1.1 | 450 | 2.3 | 0 | 5 | 95 | Active | Active | 11 | 110 | 82 | 130 | 230 | 200 | 730 | 200 | 1410 | 230 | growth inhibition (GI) (HT-1080 [12]): 45%; IC50 (CCRF-CEM [16]): 200 nM; IC50 (CHO-TAX 5-6 [17]): 140 nM; IC50 [18]: 270 nM; IC50 [19]: 250 nM; IC50 (CHO): 230 nM |
| Cc1cccc(NS(=O)(=O)c2ccc(N3CCNC3=O)cc2)c1 | 0.65 | 280 | 1.2 | 370 | 1.9 | 1 | 16 | 83 | Active | Active | 8 | 110 | 69 | 190 | 200 | 180 | 580 | 210 | 1270 | 200 | inhibition (HT-1080 [12]): inactive; IC50 (CCRF-CEM [16]): 200 nM; IC50 (CHO-TAX 5-6 [17]): 150 nM; IC50 [18]: 290 nM; IC50 [19]: 250 nM; IC50 (CHO): 230 nM |
| COc1cc(NS(=O)(=O)c2ccc(N3CCNC3=O)cc2)cc(OC)c1OC | 0.89 | > 250 | >1.3 | > 250 | >11 | 12 | 12 | 74 | Active | Active | 40 | 21 | 13 | 18 | 19 | 21 | 51 | 17 | 45 | 22 | growth inhibition (GI) (HT-1080 [12]): 25%; IC50 (CCRF-CEM [16]): 23 nM; IC50 (CHO-TAX 5-6 [17]): 170 nM; IC50 [18]: 58 nM; IC50 [19]: 38 nM; IC50 (CHO): 190 nM |
| Cc1ccc(C)c(NS(=O)(=O)c2ccc(N3CCNC3=O)cc2)c1 | 0.7 | 110 | 1.4 | 120 | 1.6 | 1 | 20 | 79 | Active | Active | 27 | 46 | 27 | 48 | 72 | 81 | 1610 | 65 | 110 | 72 | inhibition (HT-1080 [12]): inactive; IC50 (CCRF-CEM [16]): 74 nM; IC50 (CHO-TAX 5-6 [17]): 54 nM; IC50 [18]: 86 nM; IC50 [19]: 79 nM; IC50 (CHO): 77 nM |
| O=C1NCCN1c1ccc(S(=O)(=O)Nc2ccc3[nH]ccc3c2)cc1 | 0.49 | 1860 | 1.4 | 4840 | 12 | 27 | 22 | 51 | Active | Active | 8 | 130 | 87 | 170 | 340 | 260 | 1370 | 230 | 3600 | 280 | inhibition (HT-1080 [12]): inactive; IC50 (CCRF-CEM [16]): 410 nM; IC50 (CHO-TAX 5-6 [17]): 640 nM; IC50 [18]: 770 nM; IC50 [19]: 520 nM; IC50 (CHO): 1310 nM |
| COc1cccc(NS(=O)(=O)c2ccc(N3CCNC3=O)cc2)c1 | 0.61 | 450 | 1.4 | 700 | 2.7 | 10 | 29 | 61 | Active | Active | 16 | 120 | 65 | 120 | 230 | 240 | 650 | 200 | 730 | 240 | growth inhibition (GI) (HT-1080 [12]): 41%; IC50 (CCRF-CEM [16]): 260 nM; IC50 (CHO-TAX 5-6 [17]): 200 nM; IC50 [18]: 370 nM; IC50 [19]: 250 nM; IC50 (CHO): 330 nM |
